Kir21 inh – inhibitors of mouse Kir2.1 inward-rectifier potassium channel; B-score at 10 µM; HEK293-Kir2.1, FluxOR thallium flux fluorescence; hits give low values; hit rate 0.85% among 310,000; AID 1672, 2009;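 active = fluorescence ratio B-score at or below minus 3 SD of library scores, with starting-brightness B-score within 2 SD, cut at about -4.2 in these data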;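 note: channel flux triggered by added potassium and thallium sulfate stimulus; B-score of peak minus minimum fluorescence over baseline after thallium stimulus; more negative B-score means stronger Kir2.1 block with less thallium influx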
KCNK9 inh – KCNK9 potassium channel inhibitors, primary screen, HEK293 cells, thallium flux | FluxOR thallium flux fluorescence; hits give low values | Potassium channel subfamily K member 9 (Homo sapiens), Q9NPC2 | hit rate 1.2% among 310,000 | B-score at 10 µM;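 active = ratio B-score over 3 SD below the library mean, with starting fluorescence within 5 SD of its mean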;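 note: negative B-score means less thallium flux so channel inhibition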
hERG protect – hERG rescue from dofetilide block, primary screen, cell-based, CHO-hERG, FluxOR thallium flux, dofetilide IC70; hit rate 0.51% among 310,000; dofetilide IC70 present; activation (rescue from dofetilide block), less the hit threshold, % at 10 µM; AID 1511, 2009;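 active = activation above the mean of controls blocked by dofetilide plus 5 SD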;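 note: thallium influx through hERG after potassium depolarization seen as dye fluorescence rise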
KCNK3 inh – human KCNK3 channel inhibitors, primary screen, CHO cells, FluxOR thallium flux, B-score; hit rate 0.84% among 340,000; Potassium channel subfamily K member 3 (Homo sapiens), O14649; FluxOR fluorescence; hits give low values; B-score at 10 µM;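 active = B-score under library mean minus 4 SD, starting fluorescence ratio at most library mean plus 5 SD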;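 note: more negative B-score means stronger inhibition of thallium flux through KCNK3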
KCNQ1 pot – potentiators or activators of KCNQ1 channel, primary screen, cell-based, thallium flux, high-throughput | AID 2648, 2010 | CHO-K1 KCNQ1, thallium flux FluxOR fluorescence; hits give high values | Potassium voltage-gated channel subfamily KQT member 1 (Homo sapiens), P51787 | hit rate 0.35% among 310,000 | B-score at 10 µM;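 active = fluorescence ratio B-score, a plate-corrected score, at least three library SD, with initial intensity B-score within 5 SD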
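System: Stable KCNQ1 CHO-K1 line | Incubation: 90 min dye loading and 20 min compound exposure, both at room temperature | Measure: Ratio B score | Medium: Assay buffer for compound exposure, DMSO matched across wells | Compound dosing: Single-concentration screen | Probe or stimulus: K+/Tl+ depolarizing stimulus | Measured by: Kinetic FluxOR fluorescence, 10 s baseline plus 110 s post-stimulus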
KCNQ1 inh – inhibitors of human KCNQ1 channel, primary screen, cell-based, thallium flux, high-throughput. hit rate 1.3% among 310,000. Potassium voltage-gated channel subfamily KQT member 1 (Homo sapiens), P51787. CHO-K1 KCNQ1, FluxOR thallium flux fluorescence; hits give high values. B-score at 10 µM. AID 2642, 2010;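 active = compounds whose thallium flux B-score, printed positive for inhibition, exceeds three library SD while starting fluorescence stays within three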;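 note: channel opened by potassium depolarization with thallium stimulus after 20 min compound exposure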
KCNQ1 block val – KCNQ1 potassium channel inhibitors, confirmation, cell-based, Tl flux, duplicate; hit rate 93% among 1,600; inhibition, % at 10 µM; AID 588353, 2011; KCNQ1 cell line, FluxOR thallium flux fluorescence; shares compounds with KCNQ1 inh;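 active = primary screen active, with duplicate mean exceeding buffer control mean plus 3 SD of buffer wells, cut at about 28% in these data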;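 note: 0% = buffer control ratio and 100% = XE991 inhibitor control ratio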
CHO Tl flux – thallium flux effects in parental CHO cells, counter-screen for KCNQ1 inhibitor project, cell-based, Tl flux | shares compounds with KCNQ1 inh | parental CHO-K1, FluxOR thallium flux fluorescence ratio; hits give low values; zero means no signal rise above baseline | fluorescence ratio (Tl flux) at 10 µM | hit rate 21% among 1,600;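 active = mean of duplicate thallium-flux fluorescence ratios in parental host cells more than 5 SD below the buffer control mean, cut at about 0.38 in these data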;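 note: ratio is peak minus minimum fluorescence divided by baseline fluorescence; actives read low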
KCNQ2 inh – KCNQ2 channel inhibition, selectivity assay for KCNQ1 inhibitor project, cell-based. shares compounds with KCNQ1 inh. KCNQ2 cells, FluxOR thallium flux fluorescence. inhibition, % at 10 µM. hit rate 71% among 1,600. AID 651746, 2012;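 active = mean percent inhibition of the KCNQ2 thallium signal more than 5 SD above the buffer-only control wells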;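 note: KCNQ2 expressed in CHO cells; 0% = buffer control wells and 100% = XE-991 inhibitor control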
Target sequence (O88943 whole entry, looked up): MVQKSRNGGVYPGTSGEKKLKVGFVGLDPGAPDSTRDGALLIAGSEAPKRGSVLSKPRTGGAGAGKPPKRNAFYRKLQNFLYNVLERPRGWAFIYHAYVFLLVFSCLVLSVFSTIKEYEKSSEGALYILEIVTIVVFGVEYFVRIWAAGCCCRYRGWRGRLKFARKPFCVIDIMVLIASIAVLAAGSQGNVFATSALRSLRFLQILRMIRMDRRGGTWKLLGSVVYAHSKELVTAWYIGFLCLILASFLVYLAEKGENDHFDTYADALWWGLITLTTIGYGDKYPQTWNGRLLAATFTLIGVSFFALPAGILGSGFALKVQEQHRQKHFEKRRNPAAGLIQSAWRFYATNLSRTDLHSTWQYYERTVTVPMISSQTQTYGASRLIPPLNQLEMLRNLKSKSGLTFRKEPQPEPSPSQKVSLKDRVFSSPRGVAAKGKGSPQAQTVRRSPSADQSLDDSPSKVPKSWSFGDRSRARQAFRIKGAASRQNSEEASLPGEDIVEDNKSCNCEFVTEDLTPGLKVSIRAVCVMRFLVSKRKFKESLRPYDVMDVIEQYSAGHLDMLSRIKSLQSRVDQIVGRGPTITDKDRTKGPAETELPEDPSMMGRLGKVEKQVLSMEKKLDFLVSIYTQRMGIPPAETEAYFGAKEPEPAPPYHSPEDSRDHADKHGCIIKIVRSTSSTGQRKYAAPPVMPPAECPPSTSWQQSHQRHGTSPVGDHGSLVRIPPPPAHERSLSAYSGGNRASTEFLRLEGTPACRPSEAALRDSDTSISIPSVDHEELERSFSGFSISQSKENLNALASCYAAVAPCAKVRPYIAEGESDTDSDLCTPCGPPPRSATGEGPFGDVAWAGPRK
KCNQ1-KCNE1 inh – KCNQ1/KCNE1 channel inhibition, selectivity assay for KCNQ1 inhibitor project, CHO-K1 cells, thallium flux, FluxOR. hit rate 77% among 1,600. inhibition, % at 10 µM. FluxOR thallium flux fluorescence. shares compounds with KCNQ1 inh;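 active = mean percent inhibition of duplicate wells above the buffer-only control mean plus 3 SD of those controls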;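 note: 0% = buffer only wells and 100% = XE-991 inhibitor control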
Starred values were filed as active, the others as inactive; i = inactive; · = no result shown. Compounds with a hit are over-represented: about 3.7% of the library has one in this group of screens.

SMILES	Kir21 inh	KCNK9 inh	hERG protect	KCNK3 inh	KCNQ1 pot	KCNQ1 inh	KCNQ1 block val	CHO Tl flux	KCNQ2 inh	KCNQ1-KCNE1 inh
O=C(NNC(=O)c1ccc2ccccc2c1)c1cccc(Cl)c1	·	·	·	i	·	·	·	·	·	·
Cc1cccc(OCC(O)Cn2c(N3CCCCC3)nc3c2c(=O)n(C)c(=O)n3C)c1 (configuration not stated)	0.99	i	-0.8	i	i	i	·	·	·	·
Cc1cccc(NC(=O)C2CCN(S(=O)(=O)c3c(C)c(C)cc(C)c3C)CC2)n1	0.93	i	-21.8	i	i	6*	77.5*	0.402	77.0%*	177.0%*
Cc1onc(-c2c(F)cccc2Cl)c1C(=O)OCC(=O)Nc1cccc(S(=O)(=O)N(C)C)c1	·	·	·	i	·	·	·	·	·	·
Cc1ccc(NC(=S)Nc2ccc(Br)cc2)cc1	-0.39	i	-3.6	i	i	7*	48.5*	0.496	i	i
O=C(Nc1ccc(Br)cc1)c1cccc(S(=O)(=O)Nc2cnc3ccccc3c2)c1	2.43	i	-10.0	i	i	6*	139.0*	0.435	i	58.5%*
O=C(Nc1ccc(OC(F)(F)F)cc1)Oc1ccccc1N1CCOCC1	-0.37	i	-8.4	i	i	6*	49.5*	0.495	70.0%*	39.0%*
CCOC(=O)C1CCN(C(=O)c2cccc(S(=O)(=O)N3c4ccccc4CC3C)c2)CC1 (configuration not stated)	·	·	·	i	·	·	·	·	·	·
Cc1csc(NC(=O)c2sc3nc(-c4cccs4)ccc3c2N)n1	-0.51	i	-9.2	·	i	16*	123.5*	0.244*	i	i
COc1ccc(OCC(=O)Nc2nccs2)cc1	0.12	i	-16.6	i	i	7*	0.0	0.489	i	i
Cc1ccc(-n2c(-c3ccc(Br)cc3)c[n+]3c2CCc2ccc4cccnc4c2-3)cc1	-14.5*	i	-43.1	-11.4*	i	19*	136.0*	0.317*	120.3%*	183.5%*
CCOc1ccc2nc(SC3CC(=O)N(c4ccc(OC)cc4OC)C3=O)sc2c1 (configuration not stated)	-0.03	i	-6.3	i	i	i	·	·	·	·
CCc1n[n+](CC(=O)c2ccccc2)c(N)s1	·	·	·	i	·	·	·	·	·	·
Cc1ccc(-n2c(C)nc3c(cnn3-c3ccc(F)cc3)c2=O)cc1C	-0.1	i	-3.1	i	i	i	·	·	·	·
O=C(O)CN1C(=O)/C(=C\c2cc(Br)ccc2OCc2ccc(Cl)cc2Cl)SC1=S	1.07	i	-12.8	i	i	i	·	·	·	·
O=S(=O)(Nc1c(O)ccc2ccccc12)c1cccc2ccccc12	2.09	i	-19.9	i	i	11*	32.5*	0.472	i	90.5%*
CC(C)CNC(=O)c1nn(Cc2ccccc2)c(=O)c2ccccc12	-0.23	i	-3.4	i	i	i	·	·	·	·

Screening data as filed in PubChem BioAssay.
